High-throughput results from PubChem BioAssay.
PostGolgi ctrl: yeast control strain growth, post-Golgi counter-screen; 5% of 98,000 active; inhibition, % at 10 µM; efflux-deficient yeast background strain, growth absorbance A615, 16 h
PostGolgi yeast: growth inhibition of a yeast mutant, post-Golgi transport screen; inhibition, % at 10 µM; post-Golgi transport phenotypic cell assay; 0.9% of 98,000 active; AID 739;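 further: yeast cells grown in 1536-well plates; yeast grown about 18 h at 30C before absorbance read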
Ecoli tolC: growth inhibitors of E. coli BW25113 tolC mutant; OD615; growth inhibition, % at 10 µM (by protocol); 2.2% of 65,000 active;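 active means growth inhibition at or above a cutoff equal to the mean over every tested compound plus 3 SD, cut at about 60% in these data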;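 further: growth measured after 20 h incubation at 37 °C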
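Material: E. coli BW25113 ΔtolC::kan, tolC deletion mutant strain. Measure: percent growth inhibition. Schedule: 37 °C, 20 h exposure. Doses: single-point testing at 10 µM. Signal: A615 absorbance measurement. Buffer or medium: kanamycin-containing LB broth (50 µg/mL).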
Cav3 T inh: blocks human Cav3.2 T-type calcium channel | O95180 | Cav3.2-expressing cells, Fluo-4 calcium fluorescence FDSS; active compounds read low | B-score at 10 µM | 4% of 100,000 active;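 active means single-dose well whose peak fluorescence ratio is a statistical outlier from its plate by either plate-standardised score or position-corrected B-score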
E coli WT exp: growth inhibitors of E. coli BW25113 wild type; OD600 absorbance; 0.15% of 98,000 active; growth inhibition, % at 100 µM;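 active means growth inhibition above about 50% at one test dose, limit read from the data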;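 further: growth measured after 20 h incubation at 37 °C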
The depositor's hits bear a star. Rows were chosen to be rich in hits. Some 8.4% of all compounds tested hit in one or more screens of this group. Unless noted, no stated cut-off is given here; in the data, active means inhibition above about 30%; inactive means the rest.

How did CCOC(=O)COc1ccccc1C1Nc2ccccc2C(=O)N1c1cccc(Cl)c1 (stereo not drawn) do in these assays?
PostGolgi ctrl: 12.9; PostGolgi yeast: 44.2*; Cav3 T inh: -2.19; E coli WT exp: -8.0

Results for CCC(C)C(=O)N1c2ccccc2C(=C2SC(C(=O)OC)=C(C(=O)OC)S2)C(=S)C1(C)C (stereo not drawn) ?
PostGolgi ctrl: 11.5; PostGolgi yeast: -5.9; Cav3 T inh: -2.04; E coli WT exp: -28.0

What do the screens show for `NC(=O)SCC(=O)Nc1cccc(Cl)c1`?
PostGolgi ctrl: 1.8; PostGolgi yeast: -7.9; Ecoli tolC: -7.4; Cav3 T inh: -5.41*; E coli WT exp: -6.0

What do the screens show for `COc1ccc(S(=O)(=O)N2CCCC(C(=O)NCc3ccccn3)C2)cc1` (stereo not drawn)?
PostGolgi ctrl: 0.5; PostGolgi yeast: -3.8; Ecoli tolC: -10.1; Cav3 T inh: -0.513; E coli WT exp: -3.0

What do the screens show for `CCOc1ccc(NC2c3ccccc3C(=O)N2Cc2ccc3c(c2)OCO3)cc1` (stereo not drawn)?
PostGolgi ctrl: 31.1*; PostGolgi yeast: -3.3; Cav3 T inh: -3.11; E coli WT exp: -22.0

What do the screens show for `N#Cc1cccc(C(c2nnnn2C2CCCC2)N2CCC(Cc3ccccc3)CC2)c1` (stereo not drawn)?
Cav3 T inh: -7*

What do the screens show for `CCN(C(=O)c1cc2ccccc2oc1=O)c1ccccc1`?
PostGolgi ctrl: -6.4; PostGolgi yeast: -8.7; Cav3 T inh: 0.395; E coli WT exp: 0.0

How did CCc1cc2c(SCC(=O)c3ccc(Cl)s3)ncnc2s1 do in these assays?
PostGolgi ctrl: 35.9*; PostGolgi yeast: -4.1; Cav3 T inh: 0.15; E coli WT exp: -4.0

Results for Nc1nonc1C(=O)NCCNC(=O)c1cccs1 ?
PostGolgi ctrl: -2.9; PostGolgi yeast: -0.6; Ecoli tolC: -17.1; Cav3 T inh: -0.149; E coli WT exp: -2.0

What do the screens show for `COc1ccc(-c2nnc(SC(C)C(=O)NCc3ccc4c(c3)OCO4)n2Cc2ccco2)cc1` (stereo not drawn)?
PostGolgi ctrl: 11.8; PostGolgi yeast: 0.0; Cav3 T inh: -5.27*; E coli WT exp: -5.0

Results for CNC(=O)[C@@]1(C)C=C[C@@H](Cc2ccccc2)N1C(=O)OC ?
Cav3 T inh: -0.104

Results for O=C(NCCS(=O)CCNC(=O)C(F)(F)F)C(F)(F)F ?
PostGolgi ctrl: -6.5; PostGolgi yeast: -3.3; Ecoli tolC: -27.1; Cav3 T inh: 0.75; E coli WT exp: 10.0

Results for CCCS(=O)(=O)N1CCC(C(=O)NCCN(C)Cc2ccccc2)CC1 ?
PostGolgi ctrl: -13.1; PostGolgi yeast: -6.6; Ecoli tolC: -21.4; Cav3 T inh: 0.713; E coli WT exp: -1.0

Results for CC1CCN(c2cc(N)c(Cl)cc2[N+](=O)[O-])CC1 ?
PostGolgi ctrl: 38.1*; PostGolgi yeast: -6.4; Cav3 T inh: -3.15; E coli WT exp: 11.0

Results for CC(C)[C@H]1C=C(C(=O)O)O[C@@H](OCCCCO)C1 ?
Cav3 T inh: 0.242

How did O=C(N/N=C/C=C/c1ccccc1)c1cccc(Br)c1 do in these assays?
PostGolgi ctrl: 5.9; PostGolgi yeast: 1.1; Cav3 T inh: -1.24; E coli WT exp: -13.0

What do the screens show for `O=C(NC1CCN(C(=S)NCc2ccco2)CC1)NC12CC3CC(CC(C3)C1)C2`?
PostGolgi ctrl: 26.7; PostGolgi yeast: -3.5; Cav3 T inh: -3.8*; E coli WT exp: -6.0

What do the screens show for `CCOC1(C(F)(F)F)NC(=O)N(Cc2ccc(OC)cc2)C1=O` (stereo not drawn)?
PostGolgi ctrl: -6.7; PostGolgi yeast: -6.1; Ecoli tolC: 3.1; Cav3 T inh: -0.359; E coli WT exp: -3.0

How did COc1ccc(N(CC(=O)Nc2cccc(SC)c2)S(C)(=O)=O)cc1Cl do in these assays?
PostGolgi ctrl: 0.8; PostGolgi yeast: -6.2; Ecoli tolC: 22.7; Cav3 T inh: -5.91*; E coli WT exp: -7.0

What do the screens show for `CCn1c(=O)c2c(n3cnnc13)-c1ccccc1CC21CCCCC1`?
PostGolgi ctrl: 56.3*; PostGolgi yeast: 27.6; Ecoli tolC: 12.8; Cav3 T inh: 0.288; E coli WT exp: 1.0

Results for Cc1cc(C)n(-c2ccc(C(=O)OCC(=O)c3c(N)n(C)c(=O)n(C)c3=O)cc2)n1 ?
PostGolgi ctrl: -11.2; PostGolgi yeast: -1.6; Ecoli tolC: -6.8; Cav3 T inh: 0.35; E coli WT exp: -4.0

Results for CCOC(=O)Cc1nnc2c(Nc3ccc(C)cc3)nc3nonc3n12 ?
PostGolgi ctrl: -2.8; PostGolgi yeast: 13.6; Ecoli tolC: 56.6; Cav3 T inh: 1.2; E coli WT exp: 8.0

What do the screens show for `Cc1cc(C)c(NC(=O)/C(=C/c2ccco2)c2ccccc2)c(C)c1`?
PostGolgi ctrl: 23.8; PostGolgi yeast: -0.2; Cav3 T inh: -2.74; E coli WT exp: 0.0
